From PubChem BioAssay
Active and inactive are the calls of the source.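 How the source made its calls, unless noted: active means visually confirmed hit in the image check and inhibition above 20%; inconclusive means visually confirmed hit but inhibition not above 20%; inactive means no visual hit in the image check.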

What was measured:
[1] = inhibitors of TNFa-induced NFkB p65 translocation, primary screen, imaging, HUVEC, MLSMR starter and 10KST1 sets (AID 438;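 active means inhibition above 20% together with a positive visual image hit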;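 further: compound added about 3h40 before a 20 min TNFalpha stimulation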;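 on inhibition: signal is the nuclear over cytoplasmic p65 intensity ratio per well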); settings: HUVEC TNFa-induced p65 nuclear translocation; cell count: measured here: nuclei count (cytotoxicity indicator), at 2.08 µM; inhibition: at 2 µM, stronger effect = higher value, 0% TNFa-plus-vehicle, 100% no-TNFa wells
[2] = endothelial E-selectin expression blockers – imaging, HUVEC, immunofluorescence, MLSMR starter and 10KST1 sets, primary screen (AID 487); settings: HUVEC TNFalpha-induced E-selectin immunofluorescence imaging, at 2 µM; inhibition: stronger effect = higher value; nuclei count: measured here: cell number, toxicity;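 on inhibition: signal is fraction of cell area covered by stained E-selectin grains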;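 on nuclei count: 100% = median nuclei count of all wells on the same plate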
[3] = Primary imaging screen for DUSP6 inhibitors that restore phospho-Erk in transfected HeLa cells, chemical complementation (AID 609;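 active means compounds giving at least 50% inhibition in the cell-based MKP-3 phosphatase rescue imaging test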;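 on inhibition: phospho-Erk level distribution per well compared with pooled transfected vehicle control wells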); settings: HeLa MKP-3 transfected, phospho-Erk imaging KS statistic, at 10 µM, cells stimulated with TPA for 15 min
[4] = biological target: Dual specificity protein phosphatase 6 (Homo sapiens) (UniProt Q16828); assay: as above; settings: HeLa MKP-3 transfected, phospho-Erk imaging KS statistic; at 10 µM; stronger effect = higher value; cells stimulated with TPA for 15 min
Dual specificity protein phosphatase 6 (Homo sapiens), sequence (Q16828 whole entry, looked up): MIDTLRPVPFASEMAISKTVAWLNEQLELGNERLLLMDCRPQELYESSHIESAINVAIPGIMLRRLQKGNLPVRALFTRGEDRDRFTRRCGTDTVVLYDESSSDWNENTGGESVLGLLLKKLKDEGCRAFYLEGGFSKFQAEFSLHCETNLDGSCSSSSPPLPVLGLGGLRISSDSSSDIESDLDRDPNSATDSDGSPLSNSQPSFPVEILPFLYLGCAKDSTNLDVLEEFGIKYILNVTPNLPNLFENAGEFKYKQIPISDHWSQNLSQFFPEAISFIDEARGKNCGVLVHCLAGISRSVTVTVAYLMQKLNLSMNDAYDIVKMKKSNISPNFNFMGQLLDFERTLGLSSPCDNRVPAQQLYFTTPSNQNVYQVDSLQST

[5] = biological target: Voltage-gated potassium channel subunit beta-2 (Rattus norvegicus) (UniProt P62483); assay: inhibitors of rat Kvbeta2 reductase activity – biochemical, NADPH fluorescence, primary screen (AID 622;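 active means fluorescence slope higher than the sample average by over 3 SD, cut at about -0.22 in these data, passing the limit was not always enough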;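 further: slope of raw intensity against log time taken from 70 to 1610 s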); settings: recombinant KvBeta, 4-cyanobenzaldehyde reduction, at 10 µM, stronger effect = higher value
Voltage-gated potassium channel subunit beta-2 (Rattus norvegicus), sequence (P62483 whole entry, looked up): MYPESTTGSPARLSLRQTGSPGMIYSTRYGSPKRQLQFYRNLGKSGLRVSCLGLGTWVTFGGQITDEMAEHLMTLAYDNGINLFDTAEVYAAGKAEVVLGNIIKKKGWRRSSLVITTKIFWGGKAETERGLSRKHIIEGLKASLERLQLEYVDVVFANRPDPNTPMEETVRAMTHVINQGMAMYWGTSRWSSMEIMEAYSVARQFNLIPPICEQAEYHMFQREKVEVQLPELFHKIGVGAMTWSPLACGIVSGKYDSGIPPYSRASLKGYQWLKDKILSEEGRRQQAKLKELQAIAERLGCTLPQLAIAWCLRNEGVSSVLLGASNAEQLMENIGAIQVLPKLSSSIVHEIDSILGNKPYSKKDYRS

[6] = biological target: Voltage-gated potassium channel subunit beta-2 (Rattus norvegicus) (UniProt P62483); assay: enhancers of rat Kvbeta2 NADPH turnover – biochemical, NADPH fluorescence, primary screen (AID 623;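 active means NADPH fluorescence slope more negative than the mean of all samples by about 3 SD, 99.7% confidence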;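 further: fluorescence intensity change per second fitted from 20 to 320 s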); settings: Recombinant KvBeta, NADPH fluorescence decrease slope, 10 min; at 10 µM; stronger effect = lower value
[7] = biological target: Muscarinic acetylcholine receptor M4 (Homo sapiens) (UniProt P08173); assay: M4-linked GIRK flux change, two-sided – cell-based, HEK293 M4/GIRK, thallium flux, BTC-AM, M4 allosteric agonist project, primary screen (AID 625;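 active means fluorescence slope after compound addition differing from the mean of all tested samples at 99.7% confidence, mostly higher but some lower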;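 further: thallium influx through GIRK channels coupled to M4 in HEK293 cells with BTC-AM dye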); settings: at 10 µM, actives lie on both sides
Muscarinic acetylcholine receptor M4 (Homo sapiens), sequence (P08173 whole entry, looked up): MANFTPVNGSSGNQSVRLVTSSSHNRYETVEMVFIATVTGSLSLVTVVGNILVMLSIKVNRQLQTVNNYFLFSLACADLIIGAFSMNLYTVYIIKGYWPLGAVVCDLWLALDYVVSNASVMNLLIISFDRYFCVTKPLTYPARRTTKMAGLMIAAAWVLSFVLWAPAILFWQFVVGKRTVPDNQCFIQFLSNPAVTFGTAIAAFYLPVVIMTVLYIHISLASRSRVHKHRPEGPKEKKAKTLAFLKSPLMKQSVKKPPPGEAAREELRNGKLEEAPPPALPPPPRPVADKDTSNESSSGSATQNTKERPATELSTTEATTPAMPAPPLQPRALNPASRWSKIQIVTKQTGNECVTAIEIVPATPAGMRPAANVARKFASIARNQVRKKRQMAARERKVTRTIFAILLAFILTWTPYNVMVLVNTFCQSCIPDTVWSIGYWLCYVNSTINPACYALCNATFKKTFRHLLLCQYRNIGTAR
How it was run: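 Material: HEK293 cells with M4 receptor and GIRK channels; Times: cells overnight at 37 °C, BTC-AM loading 1 h, reads 2 min total; Technique: kinetic BTC-AM fluorescence sampled at 1 Hz, 10 s pre-addition baseline; Read-out basis: slope over 15–24 s of trace normalized to starting intensity; Controls: carbachol positive, DMSO negative.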

[8] = inhibitors of larval lipid processing in zebrafish, primary screen, whole organism, PED6 fluorescence, gall bladder and intestine (AID 686;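 active means a full or partial loss of lipid-probe fluorescence in the fish gall bladder, intestine or both, judged by eye; inactive means no fluorescence loss, or compound toxic to the fish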;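 further: larvae 5 to 7 days old with five fish per well; signal comes from phospholipase A2 cleavage of quenched PED6 carried via bile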); settings: Zebrafish larvae PED6 lipid processing, fluorescence scoring; screened at 20 µM (by protocol)
How it was run: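 Incubation: overnight exposure of larvae to compound plus PED6 / Test system: live zebrafish larvae aged 5-7 days, whole organism / Amount: 5 larvae per well / Read-out basis: visual per-well fluorescence inhibition score / Signal: visual fluorescence microscopy scoring of gall bladder, gut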

[9] = loss of swimming-algae plug formation – whole organism, Chlamydomonas reinhardtii, WT vs cilia-less mutant, absorbance, 96-well, primary screen (AID 463189;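 active means inhibition at or above 50% relative to wild type and mutant plate controls; inactive means inhibition below 50%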;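 further: 0% = wild type cc124 cells in DMSO and 100% = ciliumless bld1 mutant cells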); settings: Chlamydomonas reinhardtii gravitaxis, OD600 absorbance, 2 days; at 10 µM; stronger effect = higher value
[10] = measured here: cell density z-score
[11] = measured here: nuclear c-Myc green intensity z-score
[12] = measured here: nuclear pErk red intensity z-score, stronger effect = higher value

Row | SMILES | cell count [1] | inhibition [1] | inhibition [2] | nuclei count [2] | z-score [3, 10] | z-score [3, 11] | z-score [3, 12] | inhibition [4] | fluorescence slope [5] | NADPH fluorescence slope [6] | fluorescence slope [7] | outcome [8] | inhibition [9]
1 | CC1(C)Cc2c(C#N)c(N3CCN(C(=O)c4ccccc4)CC3)nc(-c3ccco3)c2CS1 | 640 | -9% (inactive) | -74.3% (inactive) | 156% | 0.833 | 0.824 | -0.638 | 19.1% (inactive) | -0.401 (inactive) | -2.5e-05 (inactive) | 0.0059 (inactive) | inactive | 7.79% (inactive)
2 | COc1ccc2nc(/N=C(\N)NC(=O)C(C)(C)C)nc(C)c2c1 | 503 | -6.3% (inactive) | -18.6% (inactive) | 184% | 0.367 | -0.163 | -0.285 | 9.91% (inactive) | -0.361 (inactive) | -3e-05 (inactive) | 0.00616 (inactive) | inactive; toxic | 2.17% (inactive)
3 | N#Cc1nc(-c2cccs2)oc1NCc1ccc2c(c1)OCO2 | 624 | -4.4% (inactive) | -132% (inactive) | 157% | -0.376 | -0.933 | 0.595 | 7.83% (inactive) | -0.404 (inactive) | -1.3e-05 (inactive) | 0.00406 (inactive) | inactive | 30.7% (inactive)
4 | CCOC(=O)CSc1nc(-c2ccc3c(c2)OCO3)ccc1C#N | 676 | 4.9% (inactive) | 5.4% (inactive) | 120% | -0.127 | -1.03 | 0.898 | -2.91% (inactive) | -0.199 (inactive) | -8.6e-07 (inactive) | 0.00583 (inactive) | inactive | -3.42% (inactive)
5 | CCCCN(CCCC)C(=O)CSc1nnc2n(C)c(=O)c3c4c(sc3n12)CCCC4 | 496 | -18.2% (inactive) | -94.2% (inactive) | 142% | 2.28 | -1.51 | -0.0585 | 7.93% (inactive) | -0.463 (inactive) | -4.6e-05 (inactive) | 0.00616 (inactive) | inactive | 84% (active)
6 | O=C1c2ccccc2C(=O)N1c1ncccn1 | 500 | -8.5% (inactive) | -89% (inactive) | 138% | -0.519 | -0.638 | 0.031 | 1.42% (inactive) | -0.454 (inactive) | -0.000107 (inactive) | 0.00418 (inactive) | inactive | 3.86% (inactive)
7 | C=C(C)CSc1nc(N)c2c3c(sc2n1)CCC3 | 394 | -3.4% (inactive) | 2.9% (inactive) | 149% | -1.07 | 1.64 | -0.412 | 5.42% (inactive) | -0.451 (inactive) | -0.000115 (inactive) | 0.00788 (inactive) | inactive | -7.33% (inactive)
8 | COc1ccc(C2CC(c3ccccc3)Nc3nc(N)nn32)cc1 (stereo unspecified) | 377 | 4.8% (inactive) | -29.3% (inactive) | 110% | -1.01 | -0.362 | -0.446 | 1.48% (inactive) | -0.495 (inactive) | -1.6e-05 (inactive) | 0.00558 (inactive) | inactive | -15% (inactive)
9 | Cc1cc(/C=N/n2cnnc2)c(C)n1-c1ccc2c(c1)OCO2 | 374 | 0.6% (inactive) | -13.7% (inactive) | 97.4% | -1.04 | 0.298 | 0.807 | 14% (inactive) | -0.569 (inactive) | -6.1e-05 (inactive) | 0.00571 (inactive) | inactive | -15.4% (inactive)
10 | Fc1ccc2[nH]c3c(N4CCSCC4)ncnc3c2c1 | 664 | -4.3% (inactive) | 0.7% (inactive) | 153% | -0.905 | 0.444 | 1.27 | -3.95% (inactive) | -0.418 (inactive) | -2.2e-05 (inactive) | 0.00396 (inactive) | inactive; toxic | 5.41% (inactive)
11 | Cc1ccc(N2C(=O)CC(Cn3nc(C)cc3C)C2=O)cc1 (stereo unspecified) | 471 | -3.4% (inactive) | 5.8% (inactive) | 98.6% | 0.966 | -0.538 | -0.159 | 11.9% (inactive) | -0.387 (inactive) | -2e-06 (inactive) | 0.00565 (inactive) | inactive | 25.4% (inactive)
12 | CNC(=O)CCn1nc(-c2ccccc2)c2ccccc2c1=O | 737 | -2.4% (inactive) | -67.9% (inactive) | 156% | 1.04 | -1.35 | -0.0887 | 11.4% (inactive) | -0.455 (inactive) | -2.4e-05 (inactive) | 0.00449 (inactive) | inactive | 10.7% (inactive)
13 | CCC(CC)c1nc2cc(OC)c(OC)cc2c(=O)o1 | 581 | 0.1% (inactive) | -54% (inactive) | 126% | -1.01 | -1.15 | 0.697 | -4.59% (inactive) | -0.451 (inactive) | -0.000112 (inactive) | 0.00503 (inactive) | inactive | 0.563% (inactive)
14 | CCCN(CCC)c1nc2ccccc2nc1C(C#N)C(=O)OC(C)COC (stereo unspecified) | 586 | -26.5% (inactive) | 1.8% (inactive) | 174% | 0.238 | 0.588 | 0.413 | -12.6% (inactive) | -0.408 (inactive) | -7.9e-05 (inactive) | 0.00444 (inactive) | inactive | 26.1% (inactive)
15 | CCOc1cccc(NC(=O)C2CC(=O)NC(=Nc3ccccc3)S2)c1 (stereo unspecified) | 590 | -4.7% (inactive) | -27.3% (inactive) | 117% | -0.0327 | -1.3 | -0.145 | -11.4% (inactive) | -0.456 (inactive) | -1.8e-05 (inactive) | 0.00448 (inactive) | inactive | 8.03% (inactive)
16 | CC1(C)Cc2c(c(N3CCCCC3)[nH]c(=S)c2C#N)CS1 | 574 | -7.8% (inactive) | -103% (inactive) | 151% | -0.509 | -1.94 | 0.0392 | -10.6% (inactive) | -0.479 (inactive) | -0.000148 (inactive) | 0.00629 (inactive) | inactive | 12.9% (inactive)
17 | Cc1sc(-n2c(C)cc(/C=N/n3cnnc3)c2C)c(C#N)c1C | 408 | 1.9% (inactive) | 29.3% (inactive) | 85.2% | -1.21 | -0.424 | 0.842 | 3.56% (inactive) | -0.546 (inactive) | -9.2e-05 (inactive) | 0.00473 (inactive) | inactive | 14% (inactive)
18 | CCCCc1nc(N2CCOCC2)c(C#N)c2c1COC(C)(C)C2 | 530 | -4.2% (inactive) | -202% (inactive) | 149% | 1.13 | -0.937 | -0.238 | 15.4% (inactive) | -0.458 (inactive) | -6.7e-05 (inactive) | 0.00404 (inactive) | inactive | 1.03% (inactive)
19 | Clc1ccc(COc2ccccn2)c(Cl)c1 | 600 | 2.8% (inactive) | -15.4% (inactive) | 138% | 0.311 | -1.08 | -1.17 | 23.8% (inactive) | -0.387 (inactive) | -4.6e-05 (inactive) | 0.00573 (inactive) | inactive | -0.499% (inactive)
20 | CCOC(=O)c1c(C)oc2ccc(OCC(=O)C(C)(C)C)cc12 | 668 | -6% (inactive) | -24.4% (inactive) | 124% | 0.82 | -1.27 | 0.55 | 20.2% (inactive) | -0.435 (inactive) | -5.9e-05 (inactive) | 0.00509 (inactive) | inactive | -8.35% (inactive)
21 | Cn1c(N)c(C#N)c2c(c1=S)CSC(C)(C)C2 | 571 | -20% (inactive) | -64.2% (inactive) | 144% | 0.44 | -1.23 | -1.03 | 25.8% (inactive) | -0.446 (inactive) | -6.4e-06 (inactive) | 0.00454 (inactive) | inactive | 9.9% (inactive)
22 | CCOc1ccc(S(=O)(=O)N(C)CCO)cc1-c1nc2c(C(C)(C)C)nn(C)c2c(=O)[nH]1 | 637 | 4.6% (inactive) | -94.9% (inactive) | 165% | 0.365 | 1.27 | -0.248 | 1.12% (inactive) | -0.484 (inactive) | -3.4e-05 (inactive) | 0.00687 (inactive) | inactive | 8.59% (inactive)
23 | Cc1cc(=O)oc(C)c1C(=O)NCC(C)C | 455 | -2.1% (inactive) | -11.5% (inactive) | 98.2% | -0.875 | 2.27 | -0.541 | 23.8% (inactive) | -0.432 (inactive) | -5.9e-06 (inactive) | 0.00519 (inactive) | inactive | -17.5% (inactive)
24 | N#Cc1nc(COc2ccc(Br)cc2)oc1N1CCN(Cc2ccccc2)CC1 | 444 | 2% (inactive) | -74.5% (inactive) | 138% | 0.98 | 0.14 | -0.518 | 12.7% (inactive) | -0.444 (inactive) | -2.9e-05 (inactive) | 0.00951 (inactive) | inactive | 12.9% (inactive)
25 | C(=N\n1cnnc1)/c1ccccn1 | 607 | 3.2% (inactive) | -109% (inactive) | 127% | 0.675 | 3.12 | -0.143 | 9.42% (inactive) | -0.442 (inactive) | -0.000114 (inactive) | 0.00562 (inactive) | inactive | 16.5% (inactive)
26 | O=C(CSc1nc2ccccc2c(=O)n1CC1CCCCC1)N1CCOCC1 | 369 | -5.3% (inactive) | -6.6% (inactive) | 136% | -0.271 | -0.657 | -0.609 | 7.42% (inactive) | -0.465 (inactive) | -8.1e-05 (inactive) | 0.00433 (inactive) | inactive | -8.49% (inactive)
27 | CCOC(=O)CSc1nnc2n(Cc3ccccc3)c(=O)c3c4c(sc3n12)CCC4 | 364 | 0.8% (inactive) | 49.8% (inactive) | 168% | -0.465 | -0.253 | 1.89 | 13.4% (inactive) | -0.428 (inactive) | -0.000132 (inactive) | 0.00471 (inactive) | active; weak signal in gallbladder and intestine | 0.799% (inactive)
